The target of experiment [1] is Fibroblast growth factor 1 (Homo sapiens, UniProt P05230). The experiment in a line: Binding affinity to FGF1 by surface plasmon resonance-based solution affinity assay. Put shortly: (§1)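 Dissociation constants (Kd) for ligand binding to FGF-1, FGF-2 and VEGF were determined by an SPR solution affinity assay. Some entries come from a single measurement only.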
In general terms: In SPR one partner is held on a chip, and binding of the other changes the refractive index at the surface.

The target of experiment [2] is Fibroblast growth factor 2 (Homo sapiens, UniProt P09038). The experiment in a line: Binding affinity to FGF2 by surface plasmon resonance-based solution affinity assay. Put shortly:
as §1

Experiment [3] concerns the target T1, Vascular endothelial growth factor A, long form (Homo sapiens, UniProt P15692).
T1 sequence (P15692 whole entry): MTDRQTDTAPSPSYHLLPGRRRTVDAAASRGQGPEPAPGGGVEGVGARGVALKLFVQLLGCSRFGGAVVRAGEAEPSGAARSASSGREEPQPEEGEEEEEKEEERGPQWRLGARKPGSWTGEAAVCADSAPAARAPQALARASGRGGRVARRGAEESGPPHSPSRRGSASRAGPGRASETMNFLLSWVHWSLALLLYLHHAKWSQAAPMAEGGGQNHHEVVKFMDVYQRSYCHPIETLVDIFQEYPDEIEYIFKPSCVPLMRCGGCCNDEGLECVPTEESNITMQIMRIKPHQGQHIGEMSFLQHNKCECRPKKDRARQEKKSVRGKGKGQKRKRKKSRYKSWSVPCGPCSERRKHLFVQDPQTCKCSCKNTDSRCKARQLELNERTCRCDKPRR
The experiment in a line: Binding affinity to VEGF by surface plasmon resonance-based solution affinity assay. Put shortly: as §1

The text below walks through data of ChEMBL document CHEMBL2086261, “A focused sulfated glycoconjugate Ugi library for probing heparan sulfate-binding angiogenic growth factors” (Bioorg Med Chem Lett, 2012).

Chain of Fibroblast growth factor 2 (P09038 143-288 limits assumed): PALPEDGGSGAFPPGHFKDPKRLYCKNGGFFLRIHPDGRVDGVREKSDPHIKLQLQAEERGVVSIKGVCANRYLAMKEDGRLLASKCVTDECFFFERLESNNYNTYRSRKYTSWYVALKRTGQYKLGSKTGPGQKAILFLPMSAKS
Chain of Fibroblast growth factor 1 (P05230 whole entry): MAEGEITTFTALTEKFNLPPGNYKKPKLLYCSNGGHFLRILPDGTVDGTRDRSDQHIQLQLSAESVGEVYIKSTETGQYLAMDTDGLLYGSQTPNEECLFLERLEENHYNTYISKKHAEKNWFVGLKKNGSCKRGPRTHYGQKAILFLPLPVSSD

`CC(=O)N(CC(=O)NCCO[C@H]1O[C@H](COS(=O)(=O)O)[C@@H](OS(=O)(=O)O)[C@H](OS(=O)(=O)O)[C@@H]1OS(=O)(=O)O)Cc1ccccc1`: the values for the Kd in experiment [1], in experiment [2] and in experiment [3] were 25 µM, 287 µM and 76.6 µM, respectively.
For the molecule `CCN(CC(=O)NC[C@H]1O[C@H](OC)[C@@H](OS(=O)(=O)O)[C@@H](OS(=O)(=O)O)[C@@H]1OS(=O)(=O)O)C(=O)CCCc1ccccc1`, the figures for the Kd in experiment [1], in experiment [2] and in experiment [3] were 500 µM, 400 µM and 81 µM, respectively.
For the molecule `CCN(CC(=O)NCCO[C@H]1O[C@H](COS(=O)(=O)O)[C@@H](OS(=O)(=O)O)[C@H](OS(=O)(=O)O)[C@@H]1OS(=O)(=O)O)C(=O)CCC(=O)O`, the values for the equilibrium dissociation constant (Kd) in experiment [1], in experiment [2] and in experiment [3] were 43 µM, 122 µM and 40 µM, respectively.
As for `CO[C@H]1O[C@H](CNC(=O)CN(CCOS(=O)(=O)O)C(C)=O)[C@@H](OS(=O)(=O)O)[C@H](OS(=O)(=O)O)[C@@H]1OS(=O)(=O)O`, the dissociation constant Kd – broadly, the equilibrium constant for the complex coming apart – was found to be 95 µM in experiment [1], 240 µM in experiment [2] and 280 µM in experiment [3].
For `CCN(CC(=O)NC[C@H]1O[C@H](OC)[C@@H](OS(=O)(=O)O)[C@@H](OS(=O)(=O)O)[C@@H]1OS(=O)(=O)O)C(=O)CCCCCCCCCOS(=O)(=O)O` the same measures were 111 µM, 240 µM and 545 µM.
For `CO[C@H]1O[C@H](CN=[N+]=[N-])[C@@H](OS(=O)(=O)O)[C@H](OS(=O)(=O)O)[C@@H]1OS(=O)(=O)O`, in that order: 343 µM, 210 µM and 630 µM.
For `O=C(CNC(=O)Cc1cccc(Cl)c1)NCCO[C@H]1O[C@H](COS(=O)(=O)O)[C@@H](OS(=O)(=O)O)[C@H](OS(=O)(=O)O)[C@@H]1OS(=O)(=O)O` the same measures were 170 µM, 837 µM and 91 µM.
For the molecule `CO[C@H]1O[C@H](CNC(=O)CN(Cc2ccccc2)C(C)=O)[C@@H](OS(=O)(=O)O)[C@H](OS(=O)(=O)O)[C@@H]1OS(=O)(=O)O`, the results for the Kd in experiment [1], in experiment [2] and in experiment [3] were 140 µM, 192 µM and 77 µM, respectively.
Regarding `CCN(CC(=O)NCCO[C@H]1O[C@H](COS(=O)(=O)O)[C@@H](OS(=O)(=O)O)[C@H](OS(=O)(=O)O)[C@@H]1OS(=O)(=O)O)C(=O)CCCCCCCCCOS(=O)(=O)O`, the Kd in experiment [1] was 20 µM; in experiment [2] it was 157 µM; in experiment [3], 50 µM.
With `CC(=O)N(CC(=O)NCCO[C@H]1O[C@H](COS(=O)(=O)O)[C@@H](OS(=O)(=O)O)[C@H](OS(=O)(=O)O)[C@@H]1OS(=O)(=O)O)c1ccccc1`, the results for the Kd in experiment [1], in experiment [2] and in experiment [3] were 97 µM, 240 µM and 402 µM, respectively.
For `CO[C@H]1O[C@H](CNC(=O)CNC(=O)Cc2cccc(Cl)c2)[C@@H](OS(=O)(=O)O)[C@H](OS(=O)(=O)O)[C@@H]1OS(=O)(=O)O`, in that order: 37 µM, 430 µM and 45.3 µM.
For `CO[C@H]1O[C@H](CNC(=O)CN(CCc2ccccc2)C(C)=O)[C@@H](OS(=O)(=O)O)[C@H](OS(=O)(=O)O)[C@@H]1OS(=O)(=O)O`, in that order: 224 µM, 680 µM and 109 µM.
For `CCN(CC(=O)NC[C@H]1O[C@H](OC)[C@@H](OS(=O)(=O)O)[C@@H](OS(=O)(=O)O)[C@@H]1OS(=O)(=O)O)C(=O)CCC(=O)O` the same measures were 338 µM, 291 µM and 207 µM.
In the case of `CO[C@H]1O[C@H](CNC(=O)CN(C(C)=O)C2CCCCCCCCCCC2)[C@@H](OS(=O)(=O)O)[C@H](OS(=O)(=O)O)[C@@H]1OS(=O)(=O)O`, the equilibrium dissociation constant (Kd) came out at 265 µM in experiment [1], 480 µM in experiment [2] and 1200 µM in experiment [3].
For `CO[C@H]1O[C@H](CNC(=O)CN(C(C)=O)C2CCCCC2)[C@@H](OS(=O)(=O)O)[C@H](OS(=O)(=O)O)[C@@H]1OS(=O)(=O)O`, in that order: 310 µM, 413 µM and 1700 µM.
For `CCN(CC(=O)NCCO[C@H]1O[C@H](COS(=O)(=O)O)[C@@H](OS(=O)(=O)O)[C@H](OS(=O)(=O)O)[C@@H]1OS(=O)(=O)O)C(=O)CCCCC(=O)O`, the dissociation constant (Kd) is 44 µM in experiment [1], 188 µM in experiment [2] and 81 µM in experiment [3].
With `CCCCC1CCC(N(CC(=O)NC[C@H]2O[C@H](OC)[C@@H](OS(=O)(=O)O)[C@@H](OS(=O)(=O)O)[C@@H]2OS(=O)(=O)O)C(C)=O)CC1` (stereo not given in full), the dissociation constant Kd is 243 µM in experiment [1], 540 µM in experiment [2] and 1000 µM in experiment [3].
Molecule `CCN(CC(=O)NC[C@H]1O[C@H](OC)[C@@H](OS(=O)(=O)O)[C@@H](OS(=O)(=O)O)[C@@H]1OS(=O)(=O)O)C(=O)CCc1ccccc1` gave a Kd in experiment [3] of 596 µM.
Consider `CO[C@H]1O[C@H](CNC(=O)CN(C(C)=O)C2CCCCCC2)[C@@H](OS(=O)(=O)O)[C@H](OS(=O)(=O)O)[C@@H]1OS(=O)(=O)O`, for which the results for the dissociation constant (Kd) in experiment [1], in experiment [2] and in experiment [3] were 370 µM, 410 µM and 3000 µM, respectively.
For `CO[C@H]1O[C@H](CNC(=O)CN(C(C)=O)c2ccccc2)[C@@H](OS(=O)(=O)O)[C@H](OS(=O)(=O)O)[C@@H]1OS(=O)(=O)O`, in that order: 196 µM, 480 µM and 76 µM.
On to `CC(=O)N(CCc1ccccc1)CC(=O)NCCO[C@H]1O[C@H](COS(=O)(=O)O)[C@@H](OS(=O)(=O)O)[C@H](OS(=O)(=O)O)[C@@H]1OS(=O)(=O)O`, for which the figures for the Kd in experiment [1], in experiment [2] and in experiment [3] were 11.8 µM, 113 µM and 29 µM, respectively.
Regarding `CO[C@H]1O[C@H](COS(=O)(=O)O)[C@@H](OS(=O)(=O)O)[C@H](OS(=O)(=O)O)[C@@H]1OS(=O)(=O)O`, the dissociation constant Kd in experiment [3] amounted to 198 µM.
Take `CCN(CC(=O)NC[C@H]1O[C@H](OC)[C@@H](OS(=O)(=O)O)[C@@H](OS(=O)(=O)O)[C@@H]1OS(=O)(=O)O)C(=O)COS(=O)(=O)O`: the values for the dissociation constant (Kd) in experiment [1] and in experiment [3] were 174 µM and 512 µM, respectively.
As to `CCN(CC(=O)NC[C@H]1O[C@H](OC)[C@@H](OS(=O)(=O)O)[C@@H](OS(=O)(=O)O)[C@@H]1OS(=O)(=O)O)C(=O)c1ccccc1`, the Kd in experiment [1] was 366 µM; in experiment [2], 480 µM; in experiment [3], 1100 µM.
As for `CCN(CC(=O)NC[C@H]1O[C@H](OC)[C@@H](OS(=O)(=O)O)[C@@H](OS(=O)(=O)O)[C@@H]1OS(=O)(=O)O)C(=O)CCCCC(=O)O`, the dissociation constant (Kd) is 160 µM in experiment [1], 480 µM in experiment [2] and 104 µM in experiment [3].
